# Test results: ChEMBL document CHEMBL3525907, “Studies on the metabolism and biological activity of the epimers of sulindac” (Drug Metab Dispos, 2011)
# Calls of active or inactive are those of the source. The rule behind the calls is not given here.
# What was measured:
# [1] = molecular target: T1, Methionine-R-sulfoxide reductase B1 (Rattus norvegicus, UniProt Q52KJ8); test: Drug metabolism in rat liver ammonium sulfate fraction assessed as MSRB1-mediated DABS-Met formation measured per mg of protein at 200 uM by HPLC analysis; type: ADME, tissue-based
# T1 sequence (Q52KJ8 whole entry): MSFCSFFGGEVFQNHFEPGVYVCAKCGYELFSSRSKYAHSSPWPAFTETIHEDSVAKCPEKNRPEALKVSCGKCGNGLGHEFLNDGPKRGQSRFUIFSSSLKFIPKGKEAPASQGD
# Outline: (§1)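 Fractions (S-100, 30–70% ammonium sulfate cut) from rat liver purification; aliquots incubated with 200 μM (R)-sulindac or 200 μM DABS-R-Met(o) in 100 mM Tris pH 7.4 with 15 mM DTT or Trx system (1 mM NADPH, TrxB, TrxA), 37°C. Stopped with acetonitrile; C18 HPLC, sulindac sulfide at 330 nm, DABS-Met at 436 nm. Specific activity as nmol product/mg protein/h.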
# [2] = molecular target: T1, Methionine-R-sulfoxide reductase B1; test: Drug metabolism in rat liver G50 fraction assessed as MSRB1-mediated DABS-Met formation measured per mg of protein at 200 uM by HPLC analysis; type: ADME, tissue-based
# Outline: (§2)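 Rat liver purification fractions (DEAE, G50 peak) assayed with 200 μM DABS-R-Met(o) in 100 mM Tris pH 7.4, DTT (15 mM) or Trx system (1 mM NADPH, TrxB, TrxA) as reductant, 37°C; acetonitrile stop; DABS-Met resolved on C18 HPLC, absorbance 436 nm; activity per mg protein, expressed as purification factor.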
# [3] = molecular target: T1, Methionine-R-sulfoxide reductase B1; test: Drug metabolism in rat liver DEAE fraction assessed as MSRB1-mediated DABS-Met formation measured per mg of protein at 200 uM by HPLC analysis; type: ADME, tissue-based; outline: as §2
# [4] = molecular target: T1, Methionine-R-sulfoxide reductase B1; test: Drug metabolism in rat liver S100 fraction assessed as MSRB1-mediated DABS-Met formation measured per mg of protein at 200 uM by HPLC analysis; type: ADME, tissue-based; outline: as §1
# [5] = molecular target: T1, Methionine-R-sulfoxide reductase B1; test: Activity of MSRB1 in rat liver S100 fraction assessed as enzyme-mediated drug metabolism measured per mg of protein at 200 uM by HPLC analysis; type: ADME
# Outline: (§3)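 Fractions from rat liver reductase purification (S-100, 30–70% ammonium sulfate cut, DEAE pool, G50 gel filtration) incubated with 200 μM (R)-sulindac in 100 mM Tris pH 7.4 with 15 mM DTT, 37°C, 100 μl; stopped with acetonitrile; sulindac sulfide quantified by C18 HPLC at 330 nm; specific activity as nmol product/mg protein/h.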
# [6] = molecular target: T1, Methionine-R-sulfoxide reductase B1; test: Activity of MSRB1 in rat liver G50 fraction assessed as enzyme-mediated drug metabolism measured per mg of protein at 200 uM by HPLC analysis; type: ADME; outline: as §3
# [7] = molecular target: T1, Methionine-R-sulfoxide reductase B1; test: Activity of MSRB1 in rat liver DEAE fraction assessed as enzyme-mediated drug metabolism measured per mg of protein at 200 uM by HPLC analysis; type: ADME; outline: as §3
# [8] = molecular target: T1, Methionine-R-sulfoxide reductase B1; test: Activity of MSRB1 in rat liver ammonium sulfate fraction assessed as enzyme-mediated drug metabolism measured per mg of protein at 200 uM by HPLC analysis; type: ADME; outline: as §3
# [9] = tested on: Zone of skin; test: Drug metabolism in Sprague-Dawley rat skin assessed as sulindac sulfide formation at 2 mg, ip after 0.5 to 4 hrs by HPLC analysis; details: in vivo
# [10] = tested on: Liver; test: Drug metabolism in Sprague-Dawley rat liver assessed as sulindac sulfone formation at 2 mg, ip after 0.5 to 4 hrs by HPLC analysis; details: in vivo
# [11] = molecular target: Cytochrome P450 1A2 (Homo sapiens, UniProt P05177); test: Drug metabolism assessed as human recombinant CYP1A2-mediated sulindac sulfone formation measured per pmol of protein at 500 uM after 90 mins by HPLC analysis; type: ADME; details: recombinant enzyme, 1.5 h
# Cytochrome P450 1A2 (Homo sapiens, UniProt P05177), sequence (P05177 whole entry): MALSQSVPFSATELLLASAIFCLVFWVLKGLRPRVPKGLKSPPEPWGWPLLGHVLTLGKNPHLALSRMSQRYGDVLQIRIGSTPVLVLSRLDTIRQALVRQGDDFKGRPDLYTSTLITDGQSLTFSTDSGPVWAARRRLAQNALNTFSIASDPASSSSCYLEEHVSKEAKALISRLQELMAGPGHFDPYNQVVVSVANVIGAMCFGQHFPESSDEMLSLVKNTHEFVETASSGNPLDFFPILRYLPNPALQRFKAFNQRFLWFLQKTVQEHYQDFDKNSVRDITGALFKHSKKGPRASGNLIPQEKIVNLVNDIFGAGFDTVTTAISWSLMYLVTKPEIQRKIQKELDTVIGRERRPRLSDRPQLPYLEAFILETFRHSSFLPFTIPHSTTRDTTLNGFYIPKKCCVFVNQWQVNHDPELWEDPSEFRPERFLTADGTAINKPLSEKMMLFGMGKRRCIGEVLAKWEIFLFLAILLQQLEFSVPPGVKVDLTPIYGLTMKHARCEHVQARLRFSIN
# Outline: (§4)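 Recombinant rat or human P450 Supersomes (some with cytochrome b5, variable reductase) incubated with (R)-sulindac at 500 μM or (S)-sulindac at 200 μM plus NADPH-regenerating system in 100 mM potassium phosphate pH 7.4 at 37°C, linear up to 90 min; acetonitrile stop; sulfone by C18 HPLC at 330 nm; ≥3 runs; pmol/pmol enzyme/h, mean ± S.E.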
# [12] = Drug metabolism assessed as Escherichia coli MSRB-mediated reduced product formation; type: ADME
# [13] = molecular target: Cytochrome P450 1A2 (Rattus norvegicus, UniProt P04799); test: Drug metabolism assessed as rat recombinant CYP1A2-mediated sulindac sulfone formation measured per pmol of protein at 500 uM after 90 mins by HPLC analysis; type: ADME; details: recombinant enzyme, 1.5 h; outline: as §4
# Cytochrome P450 1A2 (Rattus norvegicus, UniProt P04799), sequence (P04799 whole entry): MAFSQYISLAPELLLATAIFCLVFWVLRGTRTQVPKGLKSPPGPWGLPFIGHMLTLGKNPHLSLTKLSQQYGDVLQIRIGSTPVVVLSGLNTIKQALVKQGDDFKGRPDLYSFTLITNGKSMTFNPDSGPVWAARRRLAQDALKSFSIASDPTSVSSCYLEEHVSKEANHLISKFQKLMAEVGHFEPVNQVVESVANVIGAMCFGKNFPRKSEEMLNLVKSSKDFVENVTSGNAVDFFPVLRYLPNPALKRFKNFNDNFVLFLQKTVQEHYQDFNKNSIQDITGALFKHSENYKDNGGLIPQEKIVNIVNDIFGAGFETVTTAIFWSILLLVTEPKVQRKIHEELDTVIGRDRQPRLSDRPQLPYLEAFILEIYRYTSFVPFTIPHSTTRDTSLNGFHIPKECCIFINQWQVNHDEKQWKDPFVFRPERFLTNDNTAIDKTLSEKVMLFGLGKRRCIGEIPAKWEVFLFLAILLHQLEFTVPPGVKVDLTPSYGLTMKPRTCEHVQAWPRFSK
# [14] = molecular target: Cytochrome P450 2D6 (Homo sapiens, UniProt P10635); test: Drug metabolism assessed as human recombinant CYP2D6-mediated sulindac sulfone formation measured per pmol of protein at 500 uM after 90 mins by HPLC analysis; type: ADME; details: recombinant enzyme, 1.5 h; outline: as §4
# [15] = tested on: Plasma; test: Drug metabolism in Sprague-Dawley rat plasma assessed as sulindac sulfone formation at 2 mg, ip after 0.5 to 4 hrs by HPLC analysis; details: in vivo
# [16] = molecular target: Cytochrome P450 1B1 (Homo sapiens, UniProt Q16678); test: Drug metabolism assessed as human recombinant CYP1B1-mediated sulindac sulfone formation measured per pmol of protein at 500 uM after 90 mins by HPLC analysis; type: ADME; details: recombinant enzyme, 1.5 h; outline: as §4
# Cytochrome P450 1B1, sequence (Q16678 whole entry): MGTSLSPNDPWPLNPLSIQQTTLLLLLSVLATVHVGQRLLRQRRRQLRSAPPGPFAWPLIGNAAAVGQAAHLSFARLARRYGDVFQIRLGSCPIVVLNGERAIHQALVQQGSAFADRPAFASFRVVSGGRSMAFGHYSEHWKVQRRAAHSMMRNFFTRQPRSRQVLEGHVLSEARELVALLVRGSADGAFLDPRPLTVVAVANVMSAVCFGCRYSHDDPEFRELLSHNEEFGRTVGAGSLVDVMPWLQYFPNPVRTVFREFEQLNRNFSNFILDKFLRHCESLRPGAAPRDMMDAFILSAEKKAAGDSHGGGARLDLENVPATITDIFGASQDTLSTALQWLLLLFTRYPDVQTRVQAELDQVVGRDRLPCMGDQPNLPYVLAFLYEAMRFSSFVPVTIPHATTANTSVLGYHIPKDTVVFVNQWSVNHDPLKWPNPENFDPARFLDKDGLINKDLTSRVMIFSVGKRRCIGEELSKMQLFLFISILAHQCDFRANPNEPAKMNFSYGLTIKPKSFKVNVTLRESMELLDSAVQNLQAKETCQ
# [17] = Drug metabolism in human HepG2 cells assessed as induction of cytochrome P450-mediated sulindac sulfone formation at 125 uM preincubated for 2 to 24 hrs followed by compound-washout and fresh compound addition measured after 1 hr by HPLC analysis; type: ADME, cell-based; details: hepg2, 1 h
# Outline: (§5)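 HepG2 cells in MEM/10% FBS grown to 80% confluence, pretreated 2–24 h with 125 μM (R)- or (S)-sulindac at 37°C, 5% CO2; washed with PBS, then 200 μM (R)- or (S)-sulindac in fresh medium for 1 h at 37°C; medium mixed with 3 volumes acetonitrile and analysed by HPLC for sulfone.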
# [18] = Activity of cytochrome P450 in human HepG2 cells assessed as enzyme-mediated drug metabolism at 125 uM preincubated for 2 to 24 hrs followed by compound-washout and fresh compound addition measured after 1 hr by HPLC analysis; type: ADME, cell-based; details: hepg2, 1 h; outline: as §5
# [19] = molecular target: Cytochrome P450 1A1 (Rattus norvegicus, UniProt P00185); test: Drug metabolism assessed as rat recombinant CYP1A1-mediated sulindac sulfone formation measured per pmol of protein at 500 uM after 90 mins by HPLC analysis; type: ADME; details: recombinant enzyme, 1.5 h; outline: as §4
# Cytochrome P450 1A1, sequence (P00185 whole entry): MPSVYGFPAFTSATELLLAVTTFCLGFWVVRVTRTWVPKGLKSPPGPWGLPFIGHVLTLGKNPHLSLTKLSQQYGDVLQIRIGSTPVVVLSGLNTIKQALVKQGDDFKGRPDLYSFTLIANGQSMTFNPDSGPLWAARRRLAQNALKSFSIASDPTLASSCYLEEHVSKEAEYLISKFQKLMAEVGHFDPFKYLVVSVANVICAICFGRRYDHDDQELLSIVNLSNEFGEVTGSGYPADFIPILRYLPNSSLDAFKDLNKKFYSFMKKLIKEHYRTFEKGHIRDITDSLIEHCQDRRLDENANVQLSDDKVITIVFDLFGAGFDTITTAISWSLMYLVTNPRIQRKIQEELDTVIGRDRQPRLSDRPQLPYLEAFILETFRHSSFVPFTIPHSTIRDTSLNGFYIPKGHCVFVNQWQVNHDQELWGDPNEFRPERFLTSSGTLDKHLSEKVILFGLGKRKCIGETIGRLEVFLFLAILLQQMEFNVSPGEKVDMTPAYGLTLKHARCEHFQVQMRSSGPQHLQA
# [20] = tested on: MRC5; test: Cytoprotective activity in TBHP-induced human MRC5 cells at 500 uM incubated for 48 hrs prior to TBHP-challenge measured after 2 hrs; type: functional, cell-based
# Outline: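 Normal lung cells preincubated 48 h with 500 μM (R)- or (S)-sulindac or no drug, then challenged with TBHP; viability expressed as percent of cells not exposed to TBHP; mean and S.E. of five repeats; p < 0.05 versus no-drug controls.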
# [21] = molecular target: Cytochrome P450 3A2 (Rattus norvegicus, UniProt P05183); test: Drug metabolism assessed as rat recombinant CYP3A2-mediated sulindac sulfone formation measured per pmol of protein at 500 uM after 90 mins by HPLC analysis; type: ADME; details: recombinant enzyme, 1.5 h; outline: as §4
# Cytochrome P450 3A2, sequence (P05183 whole entry): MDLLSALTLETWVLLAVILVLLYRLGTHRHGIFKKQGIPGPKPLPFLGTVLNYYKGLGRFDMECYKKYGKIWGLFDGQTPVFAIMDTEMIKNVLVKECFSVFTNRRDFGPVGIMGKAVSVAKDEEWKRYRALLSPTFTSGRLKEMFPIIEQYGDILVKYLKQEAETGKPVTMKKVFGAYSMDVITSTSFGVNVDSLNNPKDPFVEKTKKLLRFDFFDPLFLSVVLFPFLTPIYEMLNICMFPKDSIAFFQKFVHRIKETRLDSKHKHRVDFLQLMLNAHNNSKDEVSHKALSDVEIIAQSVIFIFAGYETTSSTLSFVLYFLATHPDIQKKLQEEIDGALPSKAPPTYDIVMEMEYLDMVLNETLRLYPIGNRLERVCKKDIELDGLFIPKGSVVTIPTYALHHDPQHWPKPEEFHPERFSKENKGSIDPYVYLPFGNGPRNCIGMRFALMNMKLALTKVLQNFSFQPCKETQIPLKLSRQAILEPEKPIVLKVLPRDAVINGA
# [22] = molecular target: Cytochrome P450 2C8 (Homo sapiens, UniProt P10632); test: Drug metabolism assessed as human recombinant CYP2C8-mediated sulindac sulfone formation measured per pmol of protein at 500 uM after 90 mins by HPLC analysis; type: ADME; details: recombinant enzyme, 1.5 h; outline: as §4
# Cytochrome P450 2C8, sequence (P10632 whole entry): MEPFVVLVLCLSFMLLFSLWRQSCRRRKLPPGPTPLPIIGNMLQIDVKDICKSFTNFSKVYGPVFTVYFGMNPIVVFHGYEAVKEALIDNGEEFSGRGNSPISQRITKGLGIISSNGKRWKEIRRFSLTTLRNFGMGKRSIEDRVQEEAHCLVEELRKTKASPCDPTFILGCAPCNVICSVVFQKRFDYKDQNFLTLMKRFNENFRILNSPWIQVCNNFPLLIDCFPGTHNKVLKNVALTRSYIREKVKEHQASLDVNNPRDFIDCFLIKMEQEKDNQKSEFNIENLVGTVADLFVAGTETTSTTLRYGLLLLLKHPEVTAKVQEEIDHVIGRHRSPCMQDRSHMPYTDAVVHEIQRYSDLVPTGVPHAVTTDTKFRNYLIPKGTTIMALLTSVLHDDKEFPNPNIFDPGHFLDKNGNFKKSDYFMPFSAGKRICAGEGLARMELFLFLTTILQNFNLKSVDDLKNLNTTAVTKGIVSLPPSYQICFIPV
# [23] = tested on: Liver microsome; test: Drug metabolism in rat liver microsomes at […] after 60 mins by HPLC analysis; type: ADME; details: 1 h
# Outline: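 Uninduced rat liver microsomes (100,000g pellet, washed), 20–80 μg protein, incubated with 20 nmol sulindac epimer in 100 μl 100 mM potassium phosphate pH 7.4 with NADPH-regenerating system (1.5 mM NADPH, 5 mM glucose 6-phosphate, G6PDH, 5 mM MgCl2), 60 min, 37°C. Stopped with 3 volumes acetonitrile; sulfone quantified by C18 HPLC. Six rat preparations.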
# [24] = molecular target: Methionine-R-sulfoxide reductase B3 (Homo sapiens, UniProt Q8IXL7); test: Drug metabolism assessed as human MSRB3-mediated reduced product formation; type: ADME
# Methionine-R-sulfoxide reductase B3, sequence (Q8IXL7 whole entry): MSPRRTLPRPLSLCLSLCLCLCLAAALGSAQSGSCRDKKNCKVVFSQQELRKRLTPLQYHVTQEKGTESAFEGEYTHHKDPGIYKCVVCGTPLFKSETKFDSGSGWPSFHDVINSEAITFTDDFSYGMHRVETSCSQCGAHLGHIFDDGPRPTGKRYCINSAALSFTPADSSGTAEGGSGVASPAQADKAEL
# [25] = molecular target: Cytochrome P450 3A4 (Homo sapiens, UniProt P08684); test: Drug metabolism assessed as human recombinant CYP3A4-mediated sulindac sulfone formation measured per pmol of protein at 500 uM after 90 mins by HPLC analysis; type: ADME; details: recombinant enzyme, 1.5 h; outline: as §4
# Cytochrome P450 3A4, sequence (P08684 whole entry): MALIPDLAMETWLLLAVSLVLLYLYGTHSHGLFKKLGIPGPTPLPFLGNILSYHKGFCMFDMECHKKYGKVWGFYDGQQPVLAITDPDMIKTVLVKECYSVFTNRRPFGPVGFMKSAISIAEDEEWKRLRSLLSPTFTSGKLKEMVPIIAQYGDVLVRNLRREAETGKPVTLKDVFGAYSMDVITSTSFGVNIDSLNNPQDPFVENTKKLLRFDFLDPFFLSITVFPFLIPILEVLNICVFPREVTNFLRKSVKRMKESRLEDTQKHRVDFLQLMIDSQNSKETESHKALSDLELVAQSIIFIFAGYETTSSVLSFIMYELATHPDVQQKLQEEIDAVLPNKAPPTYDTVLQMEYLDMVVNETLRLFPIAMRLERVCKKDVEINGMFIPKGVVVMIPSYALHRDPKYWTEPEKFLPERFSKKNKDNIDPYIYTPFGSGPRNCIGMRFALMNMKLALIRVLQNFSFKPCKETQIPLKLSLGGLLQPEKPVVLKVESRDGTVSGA
# [26] = molecular target: T1, Methionine-R-sulfoxide reductase B1; test: Drug metabolism in rat liver G50 fraction assessed as MSRB1-mediated reduced product formation measured per mg of protein at 200 uM by HPLC analysis; type: ADME, tissue-based; outline: as §3
# [27] = molecular target: T1, Methionine-R-sulfoxide reductase B1; test: Drug metabolism in rat liver DEAE fraction assessed as MSRB1-mediated reduced product formation measured per mg of protein at 200 uM by HPLC analysis; type: ADME, tissue-based; outline: as §3
# [28] = molecular target: T1, Methionine-R-sulfoxide reductase B1; test: Drug metabolism in rat liver S100 fraction assessed as MSRB1-mediated reduced product formation measured per mg of protein at 200 uM by HPLC analysis; type: ADME, tissue-based; outline: as §1
# [29] = molecular target: Methionine-R-sulfoxide reductase B2, mitochondrial (Homo sapiens, UniProt Q9Y3D2); test: Drug metabolism assessed as human MSRB2-mediated reduced product formation; type: ADME
# Methionine-R-sulfoxide reductase B2, mitochondrial, sequence (Q9Y3D2 whole entry): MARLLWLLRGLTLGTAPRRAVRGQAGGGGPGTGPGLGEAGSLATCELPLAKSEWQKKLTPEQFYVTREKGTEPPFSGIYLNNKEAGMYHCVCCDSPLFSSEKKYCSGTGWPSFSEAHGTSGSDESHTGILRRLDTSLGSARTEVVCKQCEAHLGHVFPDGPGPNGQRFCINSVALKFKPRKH
# [30] = molecular target: Cytochrome P450 2C19 (Homo sapiens, UniProt P33261); test: Drug metabolism assessed as human recombinant CYP2C19-mediated sulindac sulfone formation measured per pmol of protein at 500 uM after 90 mins by HPLC analysis; type: ADME; details: recombinant enzyme, 1.5 h; outline: as §4
# Cytochrome P450 2C19, sequence (P33261 whole entry): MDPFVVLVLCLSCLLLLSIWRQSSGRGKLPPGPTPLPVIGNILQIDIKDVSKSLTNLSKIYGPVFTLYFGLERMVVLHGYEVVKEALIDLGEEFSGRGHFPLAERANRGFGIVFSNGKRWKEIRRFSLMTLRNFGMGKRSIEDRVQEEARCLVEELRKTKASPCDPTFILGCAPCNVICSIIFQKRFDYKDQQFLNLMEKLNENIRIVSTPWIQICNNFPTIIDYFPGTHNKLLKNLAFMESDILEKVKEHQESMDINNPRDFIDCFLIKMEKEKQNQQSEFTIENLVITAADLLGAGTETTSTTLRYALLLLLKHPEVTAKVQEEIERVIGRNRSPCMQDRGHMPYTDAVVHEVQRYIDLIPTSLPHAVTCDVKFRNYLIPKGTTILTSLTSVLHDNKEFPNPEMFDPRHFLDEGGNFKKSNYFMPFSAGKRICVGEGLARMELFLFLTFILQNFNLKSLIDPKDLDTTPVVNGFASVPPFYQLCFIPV
# [31] = molecular target: T1, Methionine-R-sulfoxide reductase B1; test: Drug metabolism in rat liver ammonium sulfate fraction assessed as MSRB1-mediated reduced product formation measured per mg of protein at 200 uM by HPLC analysis; type: ADME, tissue-based; outline: as §1
# [32] = molecular target: Cytochrome P450 2B1 (Rattus norvegicus, UniProt P00176); test: Drug metabolism assessed as rat recombinant CYP2B1-mediated sulindac sulfone formation measured per pmol of protein at 500 uM after 90 mins by HPLC analysis; type: ADME; details: recombinant enzyme, 1.5 h; outline: as §4
# [33] = molecular target: Cytochrome P450 2C9 (Homo sapiens, UniProt P11712); test: Drug metabolism assessed as human recombinant CYP2C9-mediated sulindac sulfone formation measured per pmol of protein at 500 uM after 90 mins by HPLC analysis; type: ADME; details: recombinant enzyme, 1.5 h; outline: as §4
# Cytochrome P450 2C9, sequence (P11712 whole entry): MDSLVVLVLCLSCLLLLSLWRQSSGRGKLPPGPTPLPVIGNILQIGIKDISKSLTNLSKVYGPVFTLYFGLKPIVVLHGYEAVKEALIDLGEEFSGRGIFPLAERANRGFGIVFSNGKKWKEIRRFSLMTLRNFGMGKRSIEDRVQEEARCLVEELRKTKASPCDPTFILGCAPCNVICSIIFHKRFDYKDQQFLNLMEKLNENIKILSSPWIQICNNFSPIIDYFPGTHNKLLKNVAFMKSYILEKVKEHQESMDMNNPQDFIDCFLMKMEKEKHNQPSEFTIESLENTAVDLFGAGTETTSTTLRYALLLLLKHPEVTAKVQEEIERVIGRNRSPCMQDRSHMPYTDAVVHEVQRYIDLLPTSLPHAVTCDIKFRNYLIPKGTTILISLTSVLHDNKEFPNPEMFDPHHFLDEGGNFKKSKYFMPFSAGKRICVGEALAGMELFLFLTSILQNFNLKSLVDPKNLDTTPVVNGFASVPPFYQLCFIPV
# [34] = tested on: Plasma; test: Drug metabolism in Sprague-Dawley rat plasma assessed as sulindac sulfide formation at 2 mg, ip after 0.5 to 4 hrs by HPLC analysis; details: in vivo
# [35] = tested on: Liver; test: Drug metabolism in Sprague-Dawley rat liver assessed as sulindac sulfide formation at 2 mg, ip after 0.5 to 4 hrs by HPLC analysis; details: in vivo
# [36] = tested on: Zone of skin; test: Drug metabolism in Sprague-Dawley rat skin assessed as sulindac sulfone formation at 2 mg, ip after 0.5 to 4 hrs by HPLC analysis; details: in vivo
# [37] = tested on: Liver microsome; test: Drug metabolism in rat liver microsomes assessed as sulindac sulfone formation at 200 µM after 60 mins by HPLC analysis in presence of NADPH; details: 1 h
# [38] = Drug metabolism in rat liver cytosolic fraction at 20 nM after 60 mins by HPLC analysis; type: ADME, tissue-based; details: cytosol, 1 h
# [39] = tested on: A549; test: Potentiation of TBHP-induced cytotoxicity in human A549 cells at 500 uM incubated for 48 hrs prior to TBHP-challenge measured after 2 hrs; type: functional, cell-based
compound,measurement,setting,value
CN(C)c1ccc(/N=N/c2ccc(S(=O)(=O)N[C@@H](CC[S@@+](C)[O-])C(=O)O)cc2)cc1,Drug metabolism,[1],metabolite_detected
same,Drug metabolism,[2],metabolite_detected
same,Drug metabolism,[3],metabolite_detected
same,Drug metabolism,[4],metabolite_detected
CSCC[C@H](NS(=O)(=O)c1ccc(/N=N/c2ccc(N(C)C)cc2)cc1)C(=O)O,Drug metabolism,[5],metabolite_detected
same,Drug metabolism,[6],metabolite_detected
same,Drug metabolism,[7],metabolite_detected
same,Drug metabolism,[8],metabolite_detected
"CC1=C(CC(=O)O)c2cc(F)ccc2/C1=C\c1ccc([S+](C)[O-])cc1 (single isomer, unassigned)",Drug metabolism,[9],metabolite_detected
same,Drug metabolism,[10],metabolite_detected
same,Drug metabolism,[11],130 pmol/h
same,Drug metabolism,[12],metabolite_not_detected
same,Drug metabolism,[13],460 pmol/h
same,Drug metabolism,[14],metabolite_not_detected
same,Drug metabolism,[15],metabolite_detected
same,Drug metabolism,[16],73 pmol/h
same,Drug metabolism,[17],metabolite_detected
same,Drug metabolism,[18],metabolite_detected
same,Drug metabolism,[19],380 pmol/h
same,Activity,[20],Active
same,Drug metabolism,[21],metabolite_not_detected
same,Drug metabolism,[22],metabolite_not_detected
same,Drug metabolism,[23],metabolite_not_detected
same,Drug metabolism,[24],metabolite_not_detected
same,Drug metabolism,[25],47 pmol/h
same,Drug metabolism,[26],1160 nmol/h
same,Drug metabolism,[27],32.6 nmol/h
same,Drug metabolism,[28],4.2 nmol/h
same,Drug metabolism,[29],metabolite_not_detected
same,Drug metabolism,[30],metabolite_not_detected
same,Drug metabolism,[31],5.6 nmol/h
same,Drug metabolism,[32],metabolite_not_detected
same,Drug metabolism,[33],metabolite_not_detected
same,Drug metabolism,[34],metabolite_detected
same,Drug metabolism,[35],metabolite_detected
same,Drug metabolism,[36],metabolite_detected
same,Drug metabolism,[37],metabolite_detected
same,Drug metabolism,[38],metabolite_not_detected
same,Activity,[39],Active
